A value given as a limit tells only on which side of the number the result lay.

Common to all, as to type: functional
For one assay, the system named is Proteus vulgaris. Briefly: Minimal inhibitory concentration against Proteus vulgaris. Summed up:
(§1)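 Microtiter broth dilution MIC assay. Strains: S. aureus, S. faecalis, E. coli, P. vulgaris and C. albicans were wild-type clinical isolates; S. cerevisiae ATCC 7752, A. fumigatus ATCC 28212, A. niger ATCC 16404 and M. mucedo ATCC 7941.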

The subject of the next assay is Mucor mucedo. As to the kind of experiment: Minimal inhibitory concentration against Mucor mucedo. The procedure, abridged: as §1
For a further assay, the system named is Staphylococcus aureus. Briefly: Minimal inhibitory concentration against Staphylococcus aureus. The procedure, abridged: as §1
The test system of a further assay is Candida albicans. As to the kind of experiment: Minimal inhibitory concentration against Candida albicans. The procedure, abridged: as §1
In a further assay the test system is Aspergillus niger. Briefly: Minimal inhibitory concentration against Aspergillus niger. Summed up:
as §1

A further assay deals with Escherichia coli. As to the kind of experiment: Minimal inhibitory concentration against Escherichia coli. Summed up: as §1
For another assay, the system named is Aspergillus fumigatus. As to the kind of experiment: Minimal inhibitory concentration against Aspergillus fumigatus. The procedure, abridged:
as §1

For the next assay, the system named is Enterococcus faecalis. Briefly: Minimal inhibitory concentration against Streptococcus faecalis. Summed up:
as §1

The subject of the next assay is Saccharomyces cerevisiae. Briefly: Minimal inhibitory concentration against Saccharomyces cerevisiae. The procedure, abridged:
as §1

As to `CCCCCC(CCCCC)OC(=O)C[C@H](C[N+](C)(C)C)OC(=O)CC(C)C.[Cl-]`, the MIC against Proteus vulgaris was more than 100 µg/mL; in the assay on Mucor mucedo, 100 µg/mL; against Staphylococcus aureus, 12.5 µg/mL; against Candida albicans, 25 µg/mL; with Aspergillus niger it was 50 µg/mL; against Escherichia coli, 100 µg/mL. For the same compound, the figures for the minimum inhibitory concentration (MIC) in the assay with Aspergillus fumigatus, against Enterococcus faecalis and against Saccharomyces cerevisiae were more than 100 µg/mL, 3.12 µg/mL and 12.5 µg/mL, respectively.
For `CCCCCCCCCCCCCCCCCC(=O)O[C@H](CC(=O)O)C[N+](C)(C)C.[Cl-]`, the minimum inhibitory concentration (MIC) in the assay with Proteus vulgaris, against Mucor mucedo, in the assay on Staphylococcus aureus, against Candida albicans, against Aspergillus niger and against Escherichia coli was more than 100 µg/mL each time. In addition, the MIC in the assay with Aspergillus fumigatus was more than 100 µg/mL; against Enterococcus faecalis, 25 µg/mL; against Saccharomyces cerevisiae it was more than 100 µg/mL.
As to `CCCCCCCCCCCC(=O)O[C@H](CC(=O)OCCOc1ccccc1)C[N+](C)(C)C.[Cl-]`, the MIC with Proteus vulgaris was determined as 100 µg/mL; against Mucor mucedo, 25 µg/mL; in the assay with Staphylococcus aureus it was 6.25 µg/mL; against Candida albicans it was 3.12 µg/mL; against Aspergillus niger it was 12.5 µg/mL; against Escherichia coli, 50 µg/mL. The values for the minimal inhibitory concentration (MIC) against Aspergillus fumigatus, in the assay on Enterococcus faecalis and against Saccharomyces cerevisiae were 12.5 µg/mL, 3.12 µg/mL and 3.12 µg/mL, respectively.
Turning to `CCCCCCCCCCC(=O)O[C@H](CC(=O)OCCOc1ccccc1)C[N+](C)(C)C.[Cl-]`, the MIC turned out to be 50 µg/mL against Proteus vulgaris; 50 µg/mL in the assay on Mucor mucedo; 6.25 µg/mL with Staphylococcus aureus; 3.12 µg/mL in the assay with Candida albicans; 25 µg/mL with Aspergillus niger; 25 µg/mL with Escherichia coli. In addition, the MIC in the assay with Aspergillus fumigatus was 25 µg/mL; in the assay on Enterococcus faecalis it was 3.12 µg/mL; with Saccharomyces cerevisiae, 12.5 µg/mL.
On to `CCCCCCCCCCCCCOC(=O)C[C@H](C[N+](C)(C)C)OC(=O)CCCCCCCCCC.[Cl-]`, for which the minimum inhibitory concentration (MIC) against Proteus vulgaris is more than 100 µg/mL; against Mucor mucedo, 50 µg/mL; in the assay with Staphylococcus aureus, 50 µg/mL; in the assay on Candida albicans, 25 µg/mL; against Aspergillus niger, 100 µg/mL; in the assay on Escherichia coli it was more than 100 µg/mL. The MIC in the assay with Aspergillus fumigatus is more than 100 µg/mL; in the assay with Enterococcus faecalis, 25 µg/mL; against Saccharomyces cerevisiae it was 25 µg/mL.
As for `CC(C)CC(=O)O[C@H](CC(=O)OCCCCCCC(F)(F)C(F)(F)C(F)(F)C(F)(F)F)C[N+](C)(C)C.[Cl-]`, the minimal inhibitory concentration (MIC) against Proteus vulgaris is 100 µg/mL; in the assay with Mucor mucedo it was 50 µg/mL; in the assay on Staphylococcus aureus it was 12.5 µg/mL; in the assay on Candida albicans it was 12.5 µg/mL; against Aspergillus niger it was 50 µg/mL; against Escherichia coli, more than 100 µg/mL. The minimal inhibitory concentration (MIC) against Aspergillus fumigatus was 100 µg/mL; in the assay on Enterococcus faecalis, 6.25 µg/mL; against Saccharomyces cerevisiae, 25 µg/mL.
As to `C=CCCCCCCCCCOC(=O)C[C@H](C[N+](C)(C)C)OC(=O)CC(C)C.[Cl-]`, the minimal inhibitory concentration (MIC) with Proteus vulgaris was 50 µg/mL; in the assay on Mucor mucedo it was 12.5 µg/mL; in the assay on Staphylococcus aureus it was 12.5 µg/mL; against Candida albicans it was 6.25 µg/mL; against Aspergillus niger, 6.25 µg/mL; with Escherichia coli, 25 µg/mL. For the same compound, the minimal inhibitory concentration (MIC) in the assay with Aspergillus fumigatus amounted to 12.5 µg/mL; in the assay with Enterococcus faecalis, 3.12 µg/mL; against Saccharomyces cerevisiae, 6.25 µg/mL.
On to `CCCCCCCCCCOC(=O)C[C@H](C[N+](C)(C)C)OC(=O)CCCCCC.[Cl-]`, for which the MIC in the assay on Proteus vulgaris amounted to 50 µg/mL; in the assay with Mucor mucedo it was 50 µg/mL; against Staphylococcus aureus, 3.12 µg/mL; in the assay with Candida albicans, 3.12 µg/mL; against Aspergillus niger, 25 µg/mL; in the assay with Escherichia coli, 25 µg/mL. Also, the minimal inhibitory concentration (MIC) was 25 µg/mL in the assay on Aspergillus fumigatus, 3.12 µg/mL in the assay on Enterococcus faecalis and 3.12 µg/mL with Saccharomyces cerevisiae.
Turning to `CCCCCCCCOC(=O)C[C@H](C[N+](C)(C)C)OC(=O)CC(C)C.[Cl-]`, the minimal inhibitory concentration (MIC) was more than 100 µg/mL in the assay on Proteus vulgaris; more than 100 µg/mL with Mucor mucedo; 50 µg/mL in the assay with Staphylococcus aureus; more than 100 µg/mL against Candida albicans; more than 100 µg/mL with Aspergillus niger; more than 100 µg/mL against Escherichia coli. Further, the values for the MIC in the assay with Aspergillus fumigatus, against Enterococcus faecalis and with Saccharomyces cerevisiae were more than 100 µg/mL, 50 µg/mL and more than 100 µg/mL, respectively.
With `CCCCCCCCCCCCCOC(=O)C[C@H](C[N+](C)(C)C)OC(=O)CCCCCCCC.[Cl-]`, the minimum inhibitory concentration (MIC) in the assay with Proteus vulgaris was more than 100 µg/mL; against Mucor mucedo it was 50 µg/mL; with Staphylococcus aureus it was 12.5 µg/mL; in the assay on Candida albicans, 12.5 µg/mL; with Aspergillus niger, 25 µg/mL; against Escherichia coli it was more than 100 µg/mL. Moreover, the MIC in the assay on Aspergillus fumigatus was found to be 100 µg/mL; against Enterococcus faecalis, 6.25 µg/mL; in the assay with Saccharomyces cerevisiae, 12.5 µg/mL.
In the case of `CCCCCCCCCCCCOC(=O)C[C@H](C[N+](C)(C)C)OC(=O)CCCCCC.[Cl-]`, the minimal inhibitory concentration (MIC) was more than 100 µg/mL in the assay with Proteus vulgaris; 12.5 µg/mL with Mucor mucedo; 3.12 µg/mL in the assay on Staphylococcus aureus; 3.12 µg/mL in the assay with Candida albicans; 6.25 µg/mL with Aspergillus niger; more than 100 µg/mL with Escherichia coli. The figures for the minimum inhibitory concentration (MIC) against Aspergillus fumigatus, in the assay on Enterococcus faecalis and with Saccharomyces cerevisiae were 3.12 µg/mL, 1.56 µg/mL and 3.12 µg/mL, respectively.
As for `CCCCCCCCCCC(=O)O[C@H](CC(=O)OCCC(F)(F)C(F)(F)C(F)(F)C(F)(F)C(F)(F)C(F)(F)C(F)(F)C(F)(F)F)C[N+](C)(C)C.[Cl-]`, the MIC against Proteus vulgaris, in the assay with Mucor mucedo, with Staphylococcus aureus, against Candida albicans, against Aspergillus niger and against Escherichia coli was more than 100 µg/mL each time. The MIC in the assay on Aspergillus fumigatus, against Enterococcus faecalis and against Saccharomyces cerevisiae was more than 100 µg/mL each time.

Source of the values: ChEMBL document CHEMBL1131640, “L-carnitine esters as "soft", broad-spectrum antimicrobial amphiphiles” (J Med Chem, 1998).
